Measurements pooled from the literature.
Each line is one published result; the experiments were not run side by side.
Target: Inhibitor of nuclear factor kappa-B kinase subunit epsilon (IKBKE, Homo sapiens, UniProt Q14164)
Residues used in one study (Q14164 1-716): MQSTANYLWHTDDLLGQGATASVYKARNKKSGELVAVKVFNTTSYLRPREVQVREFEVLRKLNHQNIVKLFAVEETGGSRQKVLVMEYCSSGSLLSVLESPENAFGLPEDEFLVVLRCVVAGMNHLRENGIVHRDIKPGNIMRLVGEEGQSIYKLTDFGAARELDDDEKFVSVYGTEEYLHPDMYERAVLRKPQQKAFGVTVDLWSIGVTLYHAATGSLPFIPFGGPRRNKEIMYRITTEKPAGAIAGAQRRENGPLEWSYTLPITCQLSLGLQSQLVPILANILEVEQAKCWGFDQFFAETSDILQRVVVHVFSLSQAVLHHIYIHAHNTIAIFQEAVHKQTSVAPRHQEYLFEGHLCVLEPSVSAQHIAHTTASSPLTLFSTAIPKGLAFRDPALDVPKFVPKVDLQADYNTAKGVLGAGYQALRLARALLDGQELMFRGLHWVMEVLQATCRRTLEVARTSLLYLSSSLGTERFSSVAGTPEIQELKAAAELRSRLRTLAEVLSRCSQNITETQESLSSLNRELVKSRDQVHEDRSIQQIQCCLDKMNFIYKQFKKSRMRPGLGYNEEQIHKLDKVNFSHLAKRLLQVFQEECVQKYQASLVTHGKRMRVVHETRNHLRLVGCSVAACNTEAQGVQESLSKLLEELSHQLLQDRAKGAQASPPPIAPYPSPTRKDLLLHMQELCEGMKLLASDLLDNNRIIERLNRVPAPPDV

COc1ccnn2ncc(-c3ccnc(N(C)C)n3)c12 — remaining binding (binding; 1 µM): 94%
Cc1nn(CC(F)(F)F)cc1Nc1ncc(Br)c(NCc2ccc(S(N)(=O)=O)cc2)n1 — remaining activity (enzyme activity; inhibitor; radiometric; 1 µM): 23%
CC(C)CC(=O)N1CCc2nc(-c3ccc(Br)cc3)nc(N(C)Cc3ccccc3)c2C1 — remaining binding (cell-free assay; competition with immobilised ligand; 0.1 µM): 100%
Cc1cc(NC(=O)c2cccc3cc(-c4cccc5[nH]nc(N)c45)ccc23)ccc1F — activity vs control (enzyme activity; inhibitor; 0.1 µM): 111%
COc1cc2ncnc(Nc3ccc(Oc4ccccc4)cc3C)c2cc1OC — inhibition (enzyme activity; inhibitor; 1 µM): 5%
NS(=O)(=O)c1ccc(CNc2nc(Nc3cccc(NC(=O)N4CCCC4)c3)ncc2C2CC2)cc1 — remaining activity (enzyme activity; inhibitor; radiometric; 1 µM): 52%
C[C@H](NC(=O)c1cnc2n1[C@](C)(Cc1ccc(C#N)cc1)C(=O)N2c1cc(Cl)c(F)c(Cl)c1)C(=O)NC1(c2ccccn2)CC1 — remaining binding (cell-free assay; competition with immobilised ligand; 1 µM): 89%
N#CCCc1ccc2c(c1)-c1[nH]c3ccc([N+](=O)[O-])cc3c1CC(=O)N2 — remaining signal (cell-free assay; 0.5 µM): 89.2%
CN1CCc2cc(Nc3ncc(C4CC4)c(NCCCNC(=O)C4CCC4)n3)ccc2C1 — remaining activity (enzyme activity; inhibitor; radiometric; 1 µM): 4%
CCOc1cc(-c2nncn2C)ccc1Nc1ncc2cc(C)nc(NCC(C)(C)C)c2n1 — inhibition (enzyme activity; inhibitor; FRET; 1 µM): < 15%
NS(=O)(=O)c1ccc(CNc2ccnc(Nc3cccc(NC(=O)N4CCCC4)c3)n2)cc1 — remaining activity (enzyme activity; inhibitor; radiometric; 1 µM): 79%
COc1cc2c(N3CCN(C(=O)Nc4ccc(OC(C)C)cc4)CC3)ncnc2cc1OCCCN1CCCCC1 — remaining signal (cell-free assay; 0.5 µM): 96.2%
CCC(=O)N[C@H]1CC[C@@H](C(=O)N(C)c2ccc(-c3nc4ccccc4o3)cc2)C1 — remaining binding (cell-free assay; competition with immobilised ligand; 1 µM): 52%
Cc1nn(CC(F)(F)F)cc1Nc1nccc(NCc2ccc(S(N)(=O)=O)cc2)n1 — remaining activity (enzyme activity; inhibitor; radiometric; 1 µM): 73%
CC(=O)C1=C(C)N(c2cccc(C(F)(F)F)c2)C(=O)N[C@@H]1c1ccc(C#N)nc1 — remaining binding (cell-free assay; competition with immobilised ligand; 1 µM): 98.2%
Cc1ccc(C(=O)NCc2ccsc2)cc1C#Cc1cn(C(C)C)c2ncnc(N)c12 — activity vs control (enzyme activity; inhibitor; 1 µM): 104%
c1cc(CN2CCOCC2)cc(Nc2nccc(NCCc3cnc[nH]3)n2)c1 — remaining activity (enzyme activity; inhibitor; radiometric; 1 µM): 80%
CCN(CC)CCNC(=O)c1c(C)[nH]c(/C=C2\C(=O)Nc3ccc(F)cc32)c1C — remaining signal (cell-free assay; 0.5 µM): 45.6%
Cc1c[nH]c2nccc(Oc3c(F)cc(Nc4cc(Cl)nc(N)n4)cc3F)c12 — remaining binding (cell-free assay; competition with immobilised ligand; 0.1 µM): 93%
O=C1c2ccccc2-c2n[nH]c3cccc1c23 — activity vs control (enzyme activity; inhibitor; 0.5 µM): 88.9%
Cc1nn(CC(F)(F)F)cc1Nc1ncc(Br)c(NCCCNC(=O)C2CCC2)n1 — remaining activity (enzyme activity; inhibitor; radiometric; 1 µM): 1%
O=c1nc(-c2ccccn2)sc2ccccc12 — remaining binding (binding; competition with immobilised ligand; 1 µM): 100%
